Bioassay records deposited in PubChem BioAssay by several laboratories.
GC-A act = GC-A stimulated cGMP production enhancers – HEK293 GC-A cells, cGMP TR-FRET, EC30 ANP, primary screen. Atrial natriuretic peptide receptor 1 (Homo sapiens), P16066. 0% at EC30 ANP, 100% saturating ANP. activation, % at 10 µM. 0.14% of 370,000 active. AID 1671463, 2021; in the data active means activation above about 40%
MT1-MMP act inh = blockers of MT1-MMP proenzyme processing, primary screen, HT1080 RFP-PRO-GFP cells, GFP/RFP fluorescence. GFP/RFP ratio fluorescence, overnight; percent of plate control window, DMSO zero. Matrix metalloproteinase-14 (Homo sapiens), P50281. AID 651647, 2012. GFP/RFP ratio change, % at 20 µM. 0.061% of 360,000 active;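 active means GFP/RFP ratio change of at least 30% with cell ATP level not reduced by more than half and red fluorescence within 50% of control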
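Test system: HT1080 RFP-PRO-GFP cells; Benchmarks: DMSO and RFP-L50D-GFP cell wells; Timing: cells overnight before dosing, compound overnight, 37 °C, 5% CO2; Compound: one 20 µM compound dose with 1% DMSO; Read-out: GFP/RFP fluorescence ratio.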
Bfl-1 A1 inh = caspase 3/7 activation in MEF A1-2A-BIM cells, primary screen, A1 inhibitor project, cell-based, luminescence, HTS. Caspase-Glo 3/7 luminescence, 3 h; percent of clofoctol response, vehicle zero. caspase activation, % (no concentration beside the values). 0.066% of 330,000 active. AID 2462, 2010;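 active means over half of replicate activation scores above 10%, or exactly half above 10 with the replicate mean above 10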
SKN-1 block = suppressors of acrylamide-induced Pgst-4::GFP reporter in worms, primary screen, SKN-1 inhibitor project, whole organism, uHTS, GFP/RFP fluorescence ratio, strain VP596. inhibition, % at 21.8 µM. 0.49% of 360,000 active. C. elegans VP596 Pgst-4::GFP/RFP ratio, 24 h;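 active means interference check ratio from 0.5 to 1.5 plus GFP to RFP signal ratio inhibition reaching or exceeding a fixed threshold, cut at about 30% in these data, passing the limit was not always enough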
Tb MetRS inh = T. brucei MetRS inhibitors, primary screen, biochemical, luminescence; purified T. brucei MetRS, ATP depletion, Kinase-Glo luminescence; inhibition, % at 11.9 µM; 0.4% of 360,000 active; AID 624268, 2012;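 active means inhibition above a per-plate cutoff of the control wells' mean inhibition plus 3 SD, cut at about 5.5% in these data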
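System: purified T. brucei MetRS enzyme / Detection: Kinase-Glo luciferase luminescence reporting remaining unconsumed ATP / Medium: HEPES buffer with MgCl2, KCl, DTT, spermine, BSA, pyrophosphatase / Replication: singlicate, one well per compound / Evaluation: percent inhibition relative to median high and low control wells / Schedule: 2 h aminoacylation at 25 °C after 15 min preincubation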
NPR2 activator = human GC-B receptor activators, primary screen, HEK293 GC-B cells, cGMP TR-FRET, EC30 CNP; Atrial natriuretic peptide receptor 2 (Homo sapiens), P20594; 0% at EC30 CNP, 100% saturating CNP; activation, % at 10 µM; 0.11% of 370,000 active; AID 1920062, 2024;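 active means activation at 10 µM reaching about 35% in either raw or pattern-adjusted values, limit read from the data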
Numbers stand for hits; . = inactive; / = no result shown. Rows were chosen to be rich in hits. Some 1.1% of all compounds tested hit in one or more screens of this group.

SMILES	GC-A act	MT1-MMP act inh	Bfl-1 A1 inh	SKN-1 block	Tb MetRS inh	NPR2 activator
C=CCNc1ncnc2sc(SC)nc12	.	.	.	50	.	.
CN(C)C(=O)COc1ccc2c(-c3ccccc3)cc(=O)oc2c1	.	.	.	.	.	.
Cc1c(NC(=O)C2CCCN(S(=O)(=O)c3ccc(Br)s3)C2)c(=O)n(-c2ccccc2)n1C (stereo not drawn)	.	/	/	/	/	.
CCCCn1nnc(NC(=O)c2sc3cc(Cl)ccc3c2Cl)n1	.	.	.	.	.	.
Cc1cc(=O)[nH]c2c(C)c(N)ccc12	.	.	/	.	.	.
COc1ccc(C(C(=O)NC2CCCC2)N(C(=O)c2snc(-c3ccc(F)cc3)c2N)c2ccc(F)cc2)cc1 (stereo not drawn)	.	.	.	45.9	.	.
Cc1ccc(NC(=O)CSc2nc3ccc(Nc4nc(N5CCOCC5)nc(N5CCOCC5)n4)cc3s2)cc1	.	.	10	.	.	.
O=C1C=CC(=O)N1c1cccc(-c2ccccc2)c1	.	.	13	.	.	.
Cc1cc2cc(CNC(=O)Nc3cccc(Cl)c3)ccc2n1C	.	.	.	.	.	.
CC(C)C(c1nnnn1Cc1ccco1)N1CCN(C2CCCC2)CC1 (stereo not drawn)	.	.	.	51	.	.
O=S1(=O)CC2c3ccc(F)cc3CN2CN1CCc1ccccc1 (stereo not drawn)	.	/	/	/	/	.
COc1cc2c(cc1NC(=O)CSc1nnc(COc3ccccc3)n1Cc1ccco1)oc1ccccc12	.	/	/	/	/	.
O=C1c2ccccc2C(=O)c2c(NCc3cccnc3)cccc21	.	.	.	43	.	.
COc1ccccc1C(=O)Nc1ccc2ccccc2c1	.	.	.	48	.	.
O=C(N=C1N=C2C=CC=CN2Cc2ccccc21)c1ccc(S(=O)(=O)N2CCCC2)cc1	.	.	.	.	.	.
Oc1ccc(N=Nc2ccc3ccccc3c2)cc1	.	.	.	45.8	.	.
COC(=O)c1cc(-c2cccs2)c(=O)n2c1CCC2	.	/	/	/	/	.
O=C(O)CN1C(=O)C2C3CC(C2C1=O)C1C(c2ccc(F)cc2)c2sc(=O)[nH]c2SC31 (stereo not drawn)	.	.	.	48	.	.
CC1(C)c2ccccc2C(=O)c2ccccc21	.	.	/	46	.	.
COC(=O)C1=C(C)N=c2s/c(=C/c3cccs3)c(=O)n2C1c1cccs1 (stereo not drawn)	.	.	.	39	.	.
CCC(=NNc1ccc([N+](=O)[O-])cc1[N+](=O)[O-])c1ccccc1	.	.	/	.	.	.
N#C/C(=C/c1ccco1)c1nc2ccccc2s1	.	.	.	86	.	.
CCN(CC)c1ccc(C2Nc3cccc4cccc(c34)N2)cc1	.	.	.	.	.	.
CCC(C)(C)NC(=O)C(c1cccn1C)N(C(=O)Cn1nnc2ccccc21)c1ccc(OC)cc1OC (stereo not drawn)	.	.	.	43	.	.
Fc1ccc2cc(-c3ccccc3)ncc2c1	.	.	.	40.2	.	.
SMILES	GC-A act	MT1-MMP act inh	Bfl-1 A1 inh	SKN-1 block	Tb MetRS inh	NPR2 activator
CCOC(=O)N1CCN(C(=O)C[C@H]2C[C@@]3(C(=O)OC)C(=C[C@H](C4CCCC4)O[C@@H]3C)N(CCC3=CCCCC3)C2=O)CC1	.	/	/	/	/	.
COc1ccc2c(c1)CCCN2C(=O)C1CCCN(S(=O)(=O)c2ccc(C)c(C)c2)C1 (stereo not drawn)	.	/	/	/	/	.
CC1(C)CC(=O)C2=C(C1)NC(Nc1nc3ccccc3o1)=NC21CCCC1	.	.	.	.	.	.
O=C1CCC[C@H]2C[C@H](NCc3ccccc3F)CC[C@]23CCCN13	.	/	/	/	/	.
Cc1ccc2[nH]c3c(c2c1)CCCC3NC(=O)CCl (stereo not drawn)	/	.	5.3	.	.	/
CC(C)(C)OC(=O)N1CCC(c2ccc[nH]2)(c2c[nH]c3ccccc23)CC1	.	/	/	/	/	.
O=C(Nc1ccc(Cl)cn1)c1cc2c(s1)-c1ccccc1OC2	.	.	.	38	.	.
Cc1cc(C)c(S(=O)(=O)NCc2ccc3c(c2)cc(C)n3C)c(C)c1	.	.	.	.	.	.
COc1ccc(C(C(=O)N(C)C2CCCC2)N(Cc2ccc(F)cc2)C(=O)c2cc(C)on2)cc1OC (stereo not drawn)	.	/	/	/	/	.
O=C(O)CNS(=O)(=O)c1ccc2c(c1)C(=O)c1cc(S(=O)(=O)NCC(=O)O)ccc1-2	.	.	.	29	.	.
CC(C)CCN(C(=O)Cc1ccc(Cl)c(Cl)c1)c1c(N)n(Cc2ccccc2)c(=O)[nH]c1=O	.	.	12	.	.	.
COc1ccc(N2C(=O)CC(Sc3nc(C)cc(C)c3C#N)C2=O)cc1 (stereo not drawn)	.	.	.	.	.	.
Brc1ccc(-c2nc(-c3ccccc3)no2)o1	.	.	.	79	.	.
CCOC(=O)[C@]12CCCCC/C=C\1N(Cc1ccc(OC)cc1)C(=O)[C@H]2CC(=O)N1CCC(c2ccccc2)CC1	.	/	/	/	/	.
O=C(Nc1ccccc1C(F)(F)F)OCCN1C(=O)CCC12CCC(c1ccccc1)CC2 (stereo not drawn)	.	/	/	/	/	.
Cc1cc2nn(-c3ccc(F)cc3)nc2cc1N	.	.	.	39.4	.	.
CC(C)(C)C1CCC2(CC1)C(Nc1cccc(C(F)(F)F)c1)=NC(=S)N2CC#N (stereo not drawn)	.	.	.	.	.	45.9
COC(=O)[C@]12C[C@H](CC(=O)N3CCOCC3)C(=O)N(CCc3ccc(OC)c(OC)c3)C1=C[C@H](C(C)C)O[C@@H]2C1CC1	.	/	/	/	/	.
O=C(CSc1nc2ccccc2o1)c1ccc2c(c1)OCCO2	.	.	.	37	.	.
CCOC(=O)C1(C(=O)OCC)Cc2c([nH]c3ccccc23)[C@]2(N1)C(=O)N(C)c1ccc(Br)cc12	.	/	/	/	/	.
Cc1sc(NC(=O)C2=COCCO2)nc1-c1ccc(Cl)cc1	.	.	.	39	.	.
